Reference: ChEMBL document CHEMBL1123440, “Mitomycin C analogues with increased metal complexing ability” (J Med Chem, 1986)

Legend:
[1] = Ratio value, Optimal dose / Minimum effective dose; assay type: functional
Outline: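 Therapeutic ratio from the P388 ip survival test in female CDF1 mice (10⁶ ascites cells). Calculated as optimal dose divided by minimum effective dose. The minimum effective dose is the dose giving %T/C 125.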

[2] = Partition coefficient (logP); assay type: physicochemical; details: octanol/water
Outline: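 Shake-flask distribution between n-octanol and water containing phosphate buffer at pH 7.4, run by the Hansch method.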

P388 [3] = experiment: (§1) Antitumor activity against P-388 leukemia in mice, activity is expressed as maximum effect (% T/C) = MST(median survival time) treated/ MST control in the presence of compound only; assay type: functional, Mus musculus
Outline: (§2)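 P388 ascites, 10⁶ cells implanted ip in female CDF1 mice. Six mice per dose of analogue, with 10 saline-injected controls. Each test group carried its own mitomycin C positive control, six mice per dose. Read-out is median survival time (MST). %T/C = MST treated/MST control × 100, taken at the optimal dose. MED is the dose giving %T/C 125. 30-day survivors were counted.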

P388 [4] = experiment: Antitumor activity against P-388 leukemia in mice, activity is expressed as Minimum effective dose; assay type: functional; details: Mus musculus, read-out: MED; outline: as §2
P388 [5] = experiment: Antitumor activity against P-388 leukemia in mice, activity is expressed as Optimal dose; assay type: functional, Mus musculus; outline: as §2
P388 [6] = experiment: Antitumor activity against P-388 leukemia in mice, activity is expressed as maximum effect (% T/C) = MST(median survival time) treated/ MST control in the present of Mitomycin C; assay type: functional, Mus musculus; outline: as §2
Mus musculus [7] = species: Mus musculus; experiment: Compound was tested for antitumor activity against P-388 leukemia in mice, activity is expressed as maximum effect (% T/C) = MST(median survival time) treated/ MST control in the pr; assay type: functional; outline: as §2
Mus musculus [8] = species: Mus musculus; experiment: Compound was tested for antitumor activity against P-388 leukemia in mice, activity is expressed as maximum effect (% T/C) = MST(median survival time) treated/ MST control in the presence of compound only; 132->344; assay type: functional; outline: as §2
Mus musculus [9] = species: Mus musculus; experiment: Compound was tested for antitumor activity against P-388 leukemia in mice, activity is expressed as Optimal dose; 3.2-4.8; assay type: functional
Mus musculus [10] = species: Mus musculus; experiment: as §1; assay type: functional; outline: as §2

SMILES: CO[C@@]12C(COC(N)=O)C3=C(C(=O)C(C)=C(NCCNc4ccc([N+](=O)[O-])cn4)C3=O)N1CC1NC12 (stereo partly drawn)
- Ratio [1]: 8
- logP [2]: 0.77
- T/C (P388 [3]): 144%
- minimal effective dose (P388 [4]): 2.6 mg/kg
- OD (P388 [5]): 12.8 mg/kg
- T/C (P388 [6]): 250%

SMILES: CO[C@@]12C(COC(N)=O)C3=C(C(=O)C(C)=C(NCCOCCO)C3=O)N1CC1NC12 (stereo partly drawn)
- Ratio [1]: 64
- logP [2]: -0.71
- T/C (P388 [3]): 181%
- minimal effective dose (P388 [4]): 0.4 mg/kg
- OD (P388 [5]): 25.6 mg/kg
- T/C (P388 [6]): 213%

SMILES: CO[C@@]12C(COC(N)=O)C3=C(C(=O)C(C)=C(NCCCN(CCO)CCO)C3=O)N1CC1NC12 (stereo partly drawn)
- Ratio [1]: 1
- logP [2]: -0.36
- T/C (P388 [3]): 137%
- minimal effective dose (P388 [4]): 25.6 mg/kg
- OD (P388 [5]): 25.6 mg/kg
- T/C (P388 [6]): 279%

SMILES: CO[C@@]12C(COC(N)=O)C3=C(C(=O)C(C)=C(NCC(O)CN)C3=O)N1CC1NC12 (stereo partly drawn)
- T/C (P388 [3]): 122%
- minimal effective dose (P388 [4]): 12.8 mg/kg
- OD (P388 [5]): 12.8 mg/kg
- T/C (P388 [6]): >344%

SMILES: CO[C@@]12C(COC(N)=O)C3=C(C(=O)C(C)=C(NC(C)C(=O)O)C3=O)N1CC1NC12 (stereo partly drawn)
- T/C (P388 [3]): 109%
- OD (P388 [5]): 12.8 mg/kg
- T/C (P388 [6]): 132%

SMILES: CO[C@@]12C(COC(N)=O)C3=C(C(=O)C(C)=C(NCCC(=O)O)C3=O)N1CC1NC12 (stereo partly drawn)
- T/C (P388 [3]): 133%
- minimal effective dose (P388 [4]): 25.6 mg/kg
- OD (P388 [5]): 25.6 mg/kg
- T/C (P388 [6]): 194%

SMILES: CO[C@@]12C(COC(N)=O)C3=C(C(=O)C(C)=C(NCCNCCO)C3=O)N1CC1NC12 (stereo partly drawn)
- Ratio [1]: 1
- logP [2]: -0.57
- T/C (P388 [3]): 133%
- minimal effective dose (P388 [4]): 12.8 mg/kg
- OD (P388 [5]): 12.8 mg/kg
- T/C (P388 [6]): 156%

SMILES: CO[C@@]12C(COC(N)=O)C3=C(C(=O)C(C)=C(NCCC(N)C(=O)O)C3=O)N1CC1NC12 (stereo partly drawn)
- T/C (P388 [3]): 139%
- minimal effective dose (P388 [4]): 6.4 mg/kg
- OD (P388 [5]): 25.6 mg/kg
- T/C (P388 [6]): 206%

SMILES: CCOC(=O)C(CO)NC1=C(C)C(=O)C2=C(C1=O)C(COC(N)=O)[C@@]1(OC)C3NC3CN21 (stereo partly drawn)
- T/C (P388 [3]): 156%
- minimal effective dose (P388 [4]): 3.2 mg/kg
- OD (P388 [5]): 25.6 mg/kg
- T/C (P388 [6]): 194%

SMILES: COC(=O)C(CCSC)NC1=C(C)C(=O)C2=C(C1=O)C(COC(N)=O)[C@@]1(OC)C3NC3CN21 (stereo partly drawn)
- T/C (P388 [3]): 131%
- minimal effective dose (P388 [4]): 3.2 mg/kg
- OD (P388 [5]): 6.4 mg/kg
- T/C (P388 [6]): 250%

SMILES: CO[C@@]12C(COC(N)=O)C3=C(C(=O)C(C)=C(NCCc4ccccn4)C3=O)N1CC1NC12 (stereo partly drawn)
- Ratio [1]: 128
- logP [2]: -0.09
- T/C (P388 [3]): >375%
- minimal effective dose (P388 [4]): 0.2 mg/kg
- OD (P388 [5]): 25.6 mg/kg
- T/C (Mus musculus [7]): 319%

SMILES: CO[C@@]12[C@H](COC(N)=O)C3=C(C(=O)C(C)=C(N)C3=O)N1C[C@@H]1N[C@@H]12 [MITOMYCIN]
- Ratio [1]: 24
- T/C (Mus musculus [8]): 132%
- OD (Mus musculus [9]): 3.2 mg/kg
- minimal effective dose (P388 [4]): 0.2 mg/kg

SMILES: CO[C@@]12C(COC(N)=O)C3=C(C(=O)C(C)=C(NCc4ccccn4)C3=O)N1CC1NC12 (stereo partly drawn)
- Ratio [1]: 16
- logP [2]: -0.09
- T/C (P388 [3]): 233%
- minimal effective dose (P388 [4]): 1.6 mg/kg
- OD (P388 [5]): 25.6 mg/kg
- T/C (P388 [6]): 272%

SMILES: CO[C@@]12C(COC(N)=O)C3=C(C(=O)C(C)=C(NCCc4ccco4)C3=O)N1CC1NC12 (stereo partly drawn)
- Ratio [1]: 16
- T/C (P388 [3]): 328%
- minimal effective dose (P388 [4]): 1.6 mg/kg
- OD (P388 [5]): 25.6 mg/kg
- T/C (P388 [6]): 156%

SMILES: CO[C@@]12C(COC(N)=O)C3=C(C(=O)C(C)=C(N(C)CCc4ccccn4)C3=O)N1CC1NC12 (stereo partly drawn)
- Ratio [1]: > 64
- logP [2]: 0.37
- T/C (P388 [3]): 300%
- minimal effective dose (P388 [4]): < 0.2 mg/kg
- OD (P388 [5]): 12.8 mg/kg
- T/C (P388 [6]): 319%

SMILES: CO[C@@]12C(COC(N)=O)C3=C(C(=O)C(C)=C(NCCc4c[nH]cn4)C3=O)N1CC1NC12 (stereo partly drawn)
- Ratio [1]: 16
- logP [2]: -0.19
- T/C (P388 [3]): 163%
- minimal effective dose (P388 [4]): 1.6 mg/kg
- OD (P388 [5]): 25.6 mg/kg
- T/C (P388 [6]): 213%

SMILES: CO[C@@]12C(COC(N)=O)C3=C(C(=O)C(C)=C(NCCCN)C3=O)N1CC1NC12 (stereo partly drawn)
- Ratio [1]: 4
- logP [2]: -1.3
- T/C (P388 [3]): 147%
- minimal effective dose (P388 [4]): 6.4 mg/kg
- OD (P388 [5]): 25.6 mg/kg
- T/C (P388 [6]): 279%

SMILES: CO[C@@]12C(COC(N)=O)C3=C(C(=O)C(C)=C(NCCNCCN)C3=O)N1CC1NC12 (stereo partly drawn)
- logP [2]: -1.14
- T/C (P388 [3]): 100%
- T/C (P388 [6]): 178%

SMILES: CO[C@@]12C(COC(N)=O)C3=C(C(=O)C(C)=C(NC(CO)C(=O)O)C3=O)N1CC1NC12 (stereo partly drawn)
- T/C (P388 [3]): 138%
- minimal effective dose (P388 [4]): 6.4 mg/kg
- OD (P388 [5]): 25.6 mg/kg
- T/C (P388 [6]): 263%

SMILES: CO[C@@]12C(COC(N)=O)C3=C(C(=O)C(C)=C(NCC(O)CO)C3=O)N1CC1NC12 (stereo partly drawn)
- Ratio [1]: 4
- T/C (P388 [3]): 175%
- minimal effective dose (P388 [4]): 6.4 mg/kg
- OD (P388 [5]): 25.6 mg/kg
- T/C (P388 [6]): 205%

SMILES: CO[C@@]12C(COC(N)=O)C3=C(C(=O)C(C)=C(NCCc4ccncc4)C3=O)N1CC1NC12 (stereo partly drawn)
- Ratio [1]: 8
- logP [2]: 0.31
- T/C (Mus musculus [10]): 167%
- minimal effective dose (P388 [4]): 3.2 mg/kg
- OD (P388 [5]): 25.6 mg/kg
- T/C (P388 [6]): 233%

SMILES: CO[C@@]12C(COC(N)=O)C3=C(C(=O)C(C)=C(N(CCN)CCN)C3=O)N1CC1NC12 (stereo partly drawn)
- Ratio [1]: 8
- T/C (P388 [3]): 129%
- minimal effective dose (P388 [4]): 3.2 mg/kg
- OD (P388 [5]): 25.6 mg/kg
- T/C (P388 [6]): 276%

SMILES: CO[C@@]12C(COC(N)=O)C3=C(C(=O)C(C)=C(NCCCCN=C(N)N)C3=O)N1CC1NC12 (stereo partly drawn)
- Ratio [1]: 16
- T/C (P388 [3]): 156%
- minimal effective dose (P388 [4]): 1.6 mg/kg
- OD (P388 [5]): 25.6 mg/kg
- T/C (P388 [6]): 263%

SMILES: CO[C@@]12C(COC(N)=O)C3=C(C(=O)C(C)=C(NC(CCN=C(N)N)C(=O)O)C3=O)N1CC1NC12 (stereo partly drawn)
- T/C (P388 [3]): 138%
- minimal effective dose (P388 [4]): 6.4 mg/kg
- OD (P388 [5]): 25.6 mg/kg
- T/C (P388 [6]): 263%
